Data from ChEMBL document CHEMBL4118253, “Expedient synthesis and biological evaluation of alkenyl acyclic nucleoside phosphonate prodrugs” (Bioorg Med Chem, 2018).

Key:
[1] = test system: Influenza B virus; test: Antiviral activity against Influenza B virus infected in MDCK cells assessed as inhibition of virus-induced cytopathicity by MTS assay; format: functional, organism-based
[2] = test system: Human alphaherpesvirus 1; test: Antiviral activity against acyclovir-resistant thymidine kinase deficient Herpes simplex virus 1 KOS infected in HEL cells assessed as inhibition of virus-induced cytopathicity; format: functional, organism-based; conditions: Human alphaherpesvirus 1, KOS
[3] = test system: Human alphaherpesvirus 2; test: Antiviral activity against Herpes simplex virus 2 G infected in HEL cells assessed as inhibition of virus-induced cytopathicity; format: functional, organism-based; conditions: Human alphaherpesvirus 2, strain G
[4] = test system: Yellow fever virus; test: Antiviral activity against Yellow fever virus infected in African green monkey Vero cells assessed as inhibition of virus-induced cytopathicity; format: functional, organism-based
[5] = test system: Human alphaherpesvirus 3; test: Antiviral activity against thymidine kinase deficient Varicella-Zoster virus infected in HEL cells assessed as reduction in virus plaque formation; format: functional, organism-based; conditions: Human alphaherpesvirus 3, HEL
[6] = test system: Influenza B virus; test: Antiviral activity against Influenza B virus infected in MDCK cells assessed as inhibition of virus-induced visual cytopathicity; format: functional, organism-based
[7] = test system: Vesicular stomatitis virus; test: Antiviral activity against Vesicular stomatitis virus infected in human HeLa cells assessed as inhibition of virus-induced cytopathicity; format: functional, organism-based
[8] = test system: Human betaherpesvirus 5; test: Antiviral activity against Human cytomegalovirus AD169 infected in HEL cells assessed as inhibition of virus-induced cytopathicity; format: functional, organism-based; conditions: Human betaherpesvirus 5, AD169, HEL
[9] = Cytotoxicity against human HeLa cells assessed as alteration of cell morphology by microscopic analysis; format: cell-based
[10] = test system: Influenza A virus H3N2; test: Antiviral activity against Influenza A virus H3N2 infected in MDCK cells assessed as inhibition of virus-induced visual cytopathicity; format: functional, organism-based
[11] = test system: Punta Toro virus; test: Antiviral activity against Punta Toro virus infected in African green monkey Vero cells assessed as inhibition of virus-induced cytopathicity; format: functional, organism-based
[12] = test system: Vaccinia virus; test: Antiviral activity against Vaccinia virus infected in HEL cells assessed as inhibition of virus-induced cytopathicity; format: functional, organism-based; conditions: Orthopoxvirus vaccinia
[13] = test system: Human respirovirus 3; test: Antiviral activity against Parainfluenza virus 3 infected in human HeLa cells assessed as inhibition of virus-induced cytopathicity; format: functional, organism-based; conditions: Human respirovirus 3, HeLa
[14] = test system: Influenza A virus H3N2; test: Antiviral activity against Influenza A virus H3N2 infected in MDCK cells assessed as inhibition of virus-induced cytopathicity by MTS assay; format: functional, organism-based
[15] = test system: Influenza A virus; test: Antiviral activity against Influenza A virus H1N1 infected in MDCK cells assessed as inhibition of virus-induced cytopathicity by MTS assay; format: functional, organism-based
[16] = test system: Influenza A virus; test: Antiviral activity against Influenza A virus H1N1 infected in MDCK cells assessed as inhibition of virus-induced visual cytopathicity; format: functional, organism-based
[17] = Cytotoxicity against African green monkey Vero cells assessed as alteration of cell morphology by microscopic analysis; format: cell-based; conditions: chlorocebus sabaeus
Outline: (§1)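 The value is the minimal cytotoxic concentration (MCC), the lowest concentration that causes a microscopically visible change in cell morphology. It was read in the same HEL or Vero cell cultures used for the antiviral tests.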

[18] = Cytotoxicity against MDCK cells assessed as alteration of cell morphology by microscopic analysis; format: cell-based, Canis lupus familiaris; conditions: dog
[19] = test system: Human coronavirus 229E; test: Antiviral activity against Human coronavirus 229E infected in HEL cells assessed as inhibition of virus-induced cytopathicity; format: functional, organism-based
[20] = test system: Coxsackievirus B4; test: Antiviral activity against Coxsackie virus B4 infected in African green monkey Vero cells assessed as inhibition of virus-induced cytopathicity; format: functional, organism-based; conditions: Enterovirus B
[21] = test system: Human betaherpesvirus 5; test: Antiviral activity against Human cytomegalovirus Davis infected in HEL cells assessed as inhibition of virus-induced cytopathicity; format: functional, organism-based; conditions: Human betaherpesvirus 5, Davis
[22] = test system: Respiratory syncytial virus; test: Antiviral activity against Respiratory syncytial virus infected in human HeLa cells assessed as inhibition of virus-induced cytopathicity; format: functional, organism-based
[23] = test system: Mammalian orthoreovirus 1; test: Antiviral activity against Reovirus-1 infected in human HeLa cells assessed as inhibition of virus-induced cytopathicity; format: functional, organism-based; conditions: Mammalian orthoreovirus 1, HeLa
[24] = test system: Human alphaherpesvirus 3; test: Antiviral activity against thymidine kinase expressing Varicella-Zoster virus infected in HEL cells assessed as reduction in virus plaque formation; format: functional, organism-based; conditions: Human alphaherpesvirus 3, HEL
[25] = test system: Sindbis virus; test: Antiviral activity against Sindbis Virus infected in African green monkey Vero cells assessed as inhibition of virus-induced cytopathicity; format: functional, organism-based
[26] = Cytotoxicity against HEL cells assessed as alteration of cell morphology by microscopic analysis; format: cell-based; conditions: human; outline: as §1
[27] = test system: Human alphaherpesvirus 1; test: Antiviral activity against Herpes simplex virus 1 KOS infected in HEL cells assessed as inhibition of virus-induced cytopathicity; format: functional, organism-based; conditions: Human alphaherpesvirus 1, KOS
[28] = test system: Human adenovirus 2; test: Antiviral activity against Adenovirus 2 infected in HEL cells assessed as inhibition of virus-induced cytopathicity; format: functional, organism-based; conditions: Human mastadenovirus C

| Compound | EC50 [1] [µM] | EC50 [2] [µM] | EC50 [3] [µM] | EC50 [4] [µM] | EC50 [5] [µM] | EC50 [6] [µM] | EC50 [7] [µM] | EC50 [8] [µM] | MCC [9] [µM] | EC50 [10] [µM] | EC50 [11] [µM] | EC50 [12] [µM] | EC50 [13] [µM] | EC50 [14] [µM] | EC50 [15] [µM] | EC50 [16] [µM] | MCC [17] [µM] | MCC [18] [µM] | EC50 [19] [µM] | EC50 [20] [µM] | other results |
| --- | --- | --- | --- | --- | --- | --- | --- | --- | --- | --- | --- | --- | --- | --- | --- | --- | --- | --- | --- | --- | --- |
| C/C(=C\CP(=O)(N[C@@H](C)C(=O)OC(C)C)Oc1cccc2ccccc12)Cn1ccc(=O)[nH]c1=O (stereo partly drawn) | > 100 | > 100 | > 100 | > 100 | > 100 | > 100 | > 100 | > 100 | > 100 | > 100 | > 100 | > 100 | > 100 | > 100 | > 100 | > 100 | > 100 | > 100 | > 100 | > 100 | EC50 [21]: > 100 µM; EC50 [22]: > 100 µM; EC50 [23]: > 100 µM; EC50 [24]: 20 µM; EC50 [25]: > 100 µM; MCC [26]: > 100 µM; EC50 [27]: > 100 µM; EC50 [28]: > 100 µM |
| C/C(=C\CP(=O)(N[C@@H](C)C(=O)OCc1ccccc1)Oc1ccccc1)Cn1cc(C)c(=O)[nH]c1=O (stereo partly drawn) | > 100 | > 100 | > 100 | > 100 | 46.7 | > 100 | > 100 | > 100 | > 100 | > 100 | > 100 | > 100 | > 100 | > 100 | > 100 | > 100 | > 100 | > 100 | > 100 | > 100 | EC50 [21]: > 100 µM; EC50 [22]: > 100 µM; EC50 [23]: > 100 µM; EC50 [24]: 55.7 µM; EC50 [25]: > 100 µM; MCC [26]: > 100 µM; EC50 [27]: > 100 µM; EC50 [28]: > 100 µM |
| C/C(=C\CP(=O)(N[C@@H](C)C(=O)OCc1ccccc1)Oc1cccc2c1CCCC2)Cn1cc(C)c(=O)[nH]c1=O (stereo partly drawn) | > 100 | > 100 | > 100 | > 100 | 47.2 | > 100 | > 100 | > 100 | ≥ 100 | > 100 | > 100 | > 100 | > 100 | > 100 | > 100 | > 100 | ≥ 100 | > 100 | > 100 | > 100 | EC50 [21]: > 100 µM; EC50 [22]: > 100 µM; EC50 [23]: > 100 µM; EC50 [24]: 50.2 µM; EC50 [25]: > 100 µM; MCC [26]: > 100 µM; EC50 [27]: > 100 µM; EC50 [28]: > 100 µM |
| C/C(=C\CP(=O)(N[C@@H](C)C(=O)OC(C)C)Oc1ccccc1)Cn1cc(C)c(=O)[nH]c1=O (stereo partly drawn) | > 100 | > 100 | > 100 | > 100 | > 100 | > 100 | > 100 | > 100 | ≥ 20 | > 100 | > 100 | > 100 | > 100 | > 100 | > 100 | > 100 | ≥ 20 | > 100 | > 100 | > 100 | EC50 [21]: > 100 µM; EC50 [22]: > 100 µM; EC50 [23]: > 100 µM; EC50 [24]: 76.5 µM; EC50 [25]: > 100 µM; MCC [26]: > 100 µM; EC50 [27]: > 100 µM; EC50 [28]: > 100 µM |
| C/C(=C\CP(=O)(N[C@@H](C)C(=O)OC(C)C)Oc1ccccc1)Cn1ccc(=O)[nH]c1=O (stereo partly drawn) | > 100 | > 100 | > 100 | > 100 | > 100 | > 100 | > 100 | > 100 | > 100 | > 100 | > 100 | > 100 | > 100 | > 100 | > 100 | > 100 | > 100 | > 100 | > 100 | > 100 | EC50 [21]: > 100 µM; EC50 [22]: > 100 µM; EC50 [23]: > 100 µM; EC50 [24]: > 100 µM; EC50 [25]: > 100 µM; MCC [26]: > 100 µM; EC50 [27]: > 100 µM; EC50 [28]: > 100 µM |
| C/C(=C\CP(=O)(N[C@@H](C)C(=O)OCc1ccccc1)Oc1cccc2ccccc12)Cn1ccc(=O)[nH]c1=O (stereo partly drawn) | > 100 | > 100 | > 100 | > 100 | 58.5 | > 100 | > 100 | > 100 | > 100 | > 100 | > 100 | > 100 | > 100 | > 100 | > 100 | > 100 | > 100 | > 100 | > 100 | > 100 | EC50 [21]: > 100 µM; EC50 [22]: > 100 µM; EC50 [23]: > 100 µM; EC50 [24]: 100 µM; EC50 [25]: > 100 µM; MCC [26]: > 100 µM; EC50 [27]: > 100 µM; EC50 [28]: > 100 µM |
